# From PubChem BioAssay
# Most compounds without a hit are left out; they make up all but 3.9% or so of the library.
# HIF act: HIF pathway transcriptional activation; U2OS HRE-luciferase reporter, luminescence; normalized: DMSO 0%, desferrioxamine 100%; activation, % at 7.5 µM (by protocol); AID 1910; 0.32% of 300,000 active;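 active means mean activation of at least 10% of the iron chelator positive control signal, with at least half of replicates also reaching 10%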
# FXN GAA850 act: frataxin GAA850 promoter activation | 0.56% of 360,000 active | HEK293 lucGAA850 FXN promoter luciferase reporter, 24 h; percent of 10 µM SAHA response | activation, % at 6 µM;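 active means activation above the average of all compounds screened plus 3 SD, cutoff fixed separately per campaign, cut at about 7.5% in these data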;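 further: 0% = DMSO wells and 100% = 10 µM SAHA wells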
# ABCB6 inh MLPCN: human ABCB6 transporter inhibition; K562-ABCB6 porphyrin accumulation, flow cytometry, 1 h; hits give low values; fluorescence ratio to DMSO, % at 10 µM; 0.19% of 360,000 active; AID 602162;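 active means fluorescence ratio to DMSO below 75%, the collection mean minus 3 SD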;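 further: signal is porphyrin accumulated inside mitochondria; 100% equals median channel fluorescence of DMSO control wells; lower ratio means ABCB6 inhibition with less porphyrin fluorescence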
# Target sequence (Q9NP58 whole entry, looked up): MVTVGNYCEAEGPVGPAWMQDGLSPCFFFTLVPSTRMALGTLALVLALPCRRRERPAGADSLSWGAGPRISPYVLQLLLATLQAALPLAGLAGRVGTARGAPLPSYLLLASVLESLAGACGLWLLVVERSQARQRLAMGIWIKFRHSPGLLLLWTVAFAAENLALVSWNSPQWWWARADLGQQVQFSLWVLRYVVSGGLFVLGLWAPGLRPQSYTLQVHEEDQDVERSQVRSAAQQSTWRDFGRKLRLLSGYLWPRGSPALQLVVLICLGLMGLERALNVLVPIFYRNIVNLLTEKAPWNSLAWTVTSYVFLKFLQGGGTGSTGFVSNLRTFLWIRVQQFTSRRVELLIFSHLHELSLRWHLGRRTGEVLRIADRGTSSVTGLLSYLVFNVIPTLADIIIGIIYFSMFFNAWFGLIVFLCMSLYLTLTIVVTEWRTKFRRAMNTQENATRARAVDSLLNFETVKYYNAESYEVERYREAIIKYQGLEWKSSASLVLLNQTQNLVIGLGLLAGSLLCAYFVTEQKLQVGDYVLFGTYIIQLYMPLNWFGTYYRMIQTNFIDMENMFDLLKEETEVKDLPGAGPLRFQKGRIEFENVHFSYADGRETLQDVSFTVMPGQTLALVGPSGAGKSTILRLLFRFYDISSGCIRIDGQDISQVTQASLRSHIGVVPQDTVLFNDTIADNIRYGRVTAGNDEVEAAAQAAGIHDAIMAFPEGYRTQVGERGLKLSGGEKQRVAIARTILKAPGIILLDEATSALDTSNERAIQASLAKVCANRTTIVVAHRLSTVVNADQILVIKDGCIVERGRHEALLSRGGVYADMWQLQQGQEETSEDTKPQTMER
# SR-BI DiI-HDL act: enhances SR-BI lipid uptake from DiI-HDL; AID 504775; activation, % at 12.5 µM; CHO ldlA[mSR-BI] cells, DiI-HDL uptake fluorescence, 3 h; 100 = double the neutral-control signal; 0.096% of 320,000 active;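 active means mean replicate activation of at least 60% and every replicate at or above 60%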;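 further: 0% = median plate neutral-control signal and 100% = twice that signal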
#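 Test system: SR-BI-overexpressing, LDLR-lacking CHO cells. Measured by: DiI fluorescence, bottom read. Medium: Ham's F12 with 0.5% BSA, HEPES 25 mM, pH 7.4. Timing: 3 h uptake period with compound, 37 °C.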
# SR-BI DiI inh: blocks mouse SR-BI lipid uptake from DiI-HDL. Q61009. ldlA[mSR-BI] CHO cells, DiI-HDL uptake fluorescence, 3 h. inhibition, % at 12.5 µM. 0.96% of 320,000 active;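 active means mean replicate inhibition of at least 70% and a set share of replicates each scoring 70 or more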;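 further: 0% = median of neutral control wells and 100% = median of positive control wells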
# AHR activator: human AHR activation; P35869; AHR-responsive luciferase reporter cells, luminescence; activation, % at 5 µM; 2.5% of 320,000 active; in the data active means activation above about 47%;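 further: 0% = vehicle wells and 100% = reference agonist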
# Numbers without * were called inactive; · = no result given.
SMILES,HIF act,FXN GAA850 act,ABCB6 inh MLPCN,SR-BI DiI-HDL act,SR-BI DiI inh,AHR activator
CC1(C(=O)NS(=O)(=O)c2cccc(Cl)c2)CCN1C(=O)CCc1ccc(Cl)cc1Cl (configuration not stated),·,-1,96,·,·,·
COCCOc1ccc(C(F)(F)F)cc1NC(=O)c1ccccc1F,0,4,95,-24,24,61*
CC(C)c1onc(C(=O)Nc2sc3c(c2C#N)CCC3)c1[N+](=O)[O-],191*,0,103,-1,1,7
CCN1C(=O)CC(N2CCC(Nc3ccc(F)cc3)CC2)C1=O (configuration not stated),-1,1,88,25,-25,2
CC1=CC(c2ccccc2)NC(=S)N1 (configuration not stated),0,1,99,-34,34,1
S=C(Nc1ccccn1)Nc1ccccc1Cl,2,3,102,3,-3,68*
O=C(N1CCCCC1)C12CC3CC(CC(C3)C1)C2,0,2,102,-4,4,0
CS(=O)(=O)c1ccc(Sc2nc3ccccc3s2)c([N+](=O)[O-])c1,0,-17,95,22,-22,2
Cc1cc(/C=N/NC(N)=S)c(C)n1-c1ccc(Cl)c(Cl)c1,0,-4,96,-81,81*,10
Cc1cc(N/N=C/c2c(O)ccc3ccccc23)nc(-c2ccccc2O)n1,6,2,91,-91,91*,42
O=C(c1ccccc1Cl)c1c(O)c2ccccc2oc1=O,0,0,100,10,-10,55*
Cc1ccccc1N=Cc1cccc(O)c1O,-1,4,100,20,-20,1
CCOc1ccccc1NC(=O)Nc1cccc(S(N)(=O)=O)c1,0,0,95,·,·,48*
COc1ccc(C(NC(C)=O)c2ccc3cccnc3c2O)c(OC)c1 (configuration not stated),65*,-7,100,12,-12,-4
Oc1ccc(-c2nc(-c3ccc(F)cc3)c(-c3ccncc3)[nH]2)cc1,·,-1,96,-74,74*,5
C=CCc1c(C)nc(C)nc1N/N=C/c1ccc(F)cc1,0,-1,99,-5,5,77*
Nc1c(C(=O)N2CCCCC2)sc2nc3c(cc12)CCCC3,3,3,102,·,·,-12
O=C(NCc1ccco1)c1nnc(Cc2ccc(F)cc2)o1,0,0,87,12,-12,-3
CCOC(=O)N1CCN(C(=O)CSCC(=O)Nc2nc(-c3ccc(OC)cc3)cs2)CC1,1,0,94,-64,64,0
O=C(CCNC(=O)c1ccccc1Cl)Nc1ccc(S(=O)(=O)Nc2ncccn2)cc1,1,2,92,1,-1,1
COc1cc(C(=O)N2CCN(C(=O)Cc3ccccc3)CC2)cc(OC)c1OC,13*,-1,100,-47,47,-1
O=C(Nc1ccccc1N1CCN(C(=O)c2ccc(Cl)cc2)CC1)c1cccc(F)c1,0,0,103,-74,74*,-1
CC(C)Cn1c(-c2cccs2)nc2nc3ccccc3nc21,-1,4,113,10,-10,52*
C/C(=N\Nc1ccccn1)c1ccc2c(c1)OCO2,3,2,99,-12,12,59*
COc1ccc(C(=O)N/N=C/c2sc3ccccc3c2O)cc1,0,-1,108,-120,120*,24
COc1ccc(OC)c(CNC(=O)C2CCCN(S(=O)(=O)N3CCC(C)CC3)C2)c1 (configuration not stated),25*,-2,94,4,-4,9
CC(=O)c1cccc(N(C(=O)c2ccccn2)C(C(=O)NC2CCCCC2)c2ccccc2)c1 (configuration not stated),39*,-2,99,20,-20,0
Cc1cc(C)c(C)c(C(=O)CSc2nnc(-c3ccc4[nH]c(C)c(C)c4c3)o2)c1C,0,-2,88,-84,84*,25
COc1cccc(OC)c1C(=O)Nc1cc(C)nn1-c1nc2ccccc2[nH]1,1,-8,85,-41,41,39
COc1ccc(/C=N/NC(=O)c2ccncc2)cc1OC,-1,3,103,16,-16,10
